# Most compounds without a hit are left out; they make up all but 2% or so of the library.
# sPLA2-III inh: human group III sPLA2 inhibitors, primary screen, biochemical, QFRET, BODIPY PC-A2 liposome substrate; QFRET BODIPY PC-A2 liposome hydrolysis, fluorescence; inhibition, % at 12.2 µM; 370,000 tested, 0.56% active;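 active means inhibition above mean plus 3 SD of compounds lying within the high and low control bounds, cut at about 19% in these data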
# Target sequence (Q9NZ20 whole entry, looked up): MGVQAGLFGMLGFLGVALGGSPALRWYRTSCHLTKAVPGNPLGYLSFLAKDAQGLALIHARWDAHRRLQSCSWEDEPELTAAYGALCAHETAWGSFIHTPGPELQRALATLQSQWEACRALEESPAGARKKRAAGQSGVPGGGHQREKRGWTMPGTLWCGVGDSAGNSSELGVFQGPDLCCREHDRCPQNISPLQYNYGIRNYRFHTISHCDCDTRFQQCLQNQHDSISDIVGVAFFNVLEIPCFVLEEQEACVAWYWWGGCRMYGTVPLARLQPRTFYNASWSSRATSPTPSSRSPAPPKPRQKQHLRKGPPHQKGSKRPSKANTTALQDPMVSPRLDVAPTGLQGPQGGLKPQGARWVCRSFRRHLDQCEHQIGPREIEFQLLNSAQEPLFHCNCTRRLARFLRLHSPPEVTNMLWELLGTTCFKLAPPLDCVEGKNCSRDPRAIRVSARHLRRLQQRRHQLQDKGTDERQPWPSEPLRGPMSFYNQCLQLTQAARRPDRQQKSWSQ
# SR-BI DiI-HDL act: activators of SR-BI mediated DiI-HDL uptake, primary screen, ldlA[mSR-BI] CHO cells, DiI fluorescence; AID 504775, 2011; 320,000 tested, 0.096% active; 3 h; 100 = double the neutral-control signal; activation, % at 12.5 µM;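 active means mean replicate activation of at least 60% and every replicate at or above 60%; inconclusive means mean or all-replicate condition met, but not both; inactive means mean below 60% and not all replicates reaching 60%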
#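 Test system: SR-BI-overexpressing, LDLR-lacking CHO cells; Also added: labelled HDL, 10 µg/mL; Measured by: bottom-read cell fluorescence after medium removal, ex 550/em 595 nm; Timing: 3 h uptake period with compound, 37 °C; Buffer or medium: F12, 0.5% BSA, 25 mM HEPES; Doses: single compound concentration, delivered by pin transfer.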
# ARNT TACC3 PPI: disruptors of ARNT/TACC3 protein interaction, primary screen, biochemical, AlphaScreen, single concentration; Transforming acidic coiled-coil-containing protein 3 (Homo sapiens), Q9Y6A5; AlphaScreen His-ARNT PAS-B/GST-TACC3 binding, luminescence; TACC3 fragment carries E629A point mutation; inhibition, % at 9.99 µM; 390,000 tested, 0.66% active; AID 623870, 2012;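 active means mean inhibition of replicates at least 50% and at least half of replicates each reaching 50%; inconclusive means half or more replicates reach 50% but mean below 50%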
# SR-BI HDL uptake: inhibitors of SR-BI mediated HDL lipid uptake, primary screen, ldlA[mSR-BI] cells, fluorescence, single point | Scavenger receptor class B member 1 (Mus musculus), Q61009 | ldlA[mSR-BI] CHO cells, DiI-HDL uptake fluorescence, 3 h | inhibition, % at 12.5 µM | 320,000 tested, 0.96% active;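 active means mean replicate inhibition of at least 70% and a set share of replicates each scoring 70 or more; inconclusive means meets just one of the two criteria; inactive means fails both criteria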
# Xi reactivation: activators of inactive X chromosome reactivation, primary screen, imaging, XiGFP fibroblasts, GFP high-content imaging, set 2. XiGFP mouse fibroblasts, % GFP-positive cells imaging, 3 d; cells co-treated with 5-aza-dC sensitizer; scaled so ellipticine positive control = 100%. activation, % at 7.58 µM. 360,000 tested, 0.055% active. AID 743238, 2013;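 active means mean normalized replicate activation at least 10% and every replicate at or above 10%; inconclusive means only one of the two criteria met; inactive means mean below 10% and not all replicates reach 10%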
#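 Assay system: SV40-immortalized XiGFP fibroblast cells, line 68-5-11; buffer or medium: DMEM plus 5-aza-dC sensitizer; compound: one concentration, pinned; timing: compounds 3 days, fix/stain 15 min at room temperature; benchmarks: positive control ellipticine, 6 µM final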
# NSD2 inh: NSD2 histone methyltransferase inhibitors, primary screen, biochemical, AlphaScreen, single concentration, set 2; Histone-lysine N-methyltransferase NSD2 (Homo sapiens), O96028; NSD2 peptide methylation, 120 min; inhibition, % at 12.5 µM; 310,000 tested, 0.54% active; AID 743445, 2014; in the data active means inhibition above about 50%
# A number is an active result; 0 = inactive; ? = inconclusive; - = no result given; + = active, no number.
SMILES,sPLA2-III inh,SR-BI DiI-HDL act,ARNT TACC3 PPI,SR-BI HDL uptake,Xi reactivation,NSD2 inh
COc1cccc(CNS(=O)(=O)c2cc(CN3C(=O)c4cccnc4C3=O)ccc2OC)c1,0,0,50,0,0,0
[O-][n+]1ccc(CC(O)(C(F)(F)F)C(F)(F)F)cc1,0,-,-,-,0,0
CCCN1CNC(=S)N(Cc2ccccc2)C1,0,0,0,0,0,0
Cc1c(Nc2c3ccccc3nc3ccccc23)c(=O)n(-c2ccccc2)n1C,0,0,0,0,0,0
O=[N+]([O-])c1ccc(Cl)c(S(=O)(=O)Nc2cccc(S(=O)(=O)NC3=NCCC3)c2)c1,0,0,0,0,0,0
CCCSC1=C(C#N)C(c2ccc(O)c(OC)c2)CC(=O)N1 (centres undefined),0,0,0,0,0,-
CCCC(=O)N1CCN(c2nc(CC(C)C)c3c(c2C#N)CCC3)CC1,0,0,0,0,-,0
C/C(=N\NC(=O)c1c(Cl)cnn1C)c1cccc(NC(=O)C(C)C)c1,0,0,0,0,0,0
O=C(NCC1CCCO1)c1ccccn1 (centres undefined),0,0,0,0,-,0
CC(=O)N1CCN(C(=O)Cn2c(=O)oc3ccccc32)CC1,0,0,0,0,-,0
CCOc1ccc(-c2nnc3n2N=C(c2ccc(OC)cc2)CS3)cc1,0,0,0,0,-,0
C=CC(C)(C)c1c(O)c(CC=C(C)C)c(O)c2c(=O)c3ccc(O)c(O)c3oc12,-,0,-,123,-,-
Cc1nn2c(NC(C)C)c3c(nc2c1-c1ccccc1)CCC3,0,104,0,0,0,0
COCCOC(=O)C1=C(C)NC(=O)NC1/C=C/c1ccccc1 (centres undefined),0,0,-,0,0,0
COCCNC(=S)Nc1cc2oc3ccccc3c2cc1OC,0,0,0,93,0,0
CCOC(=O)c1sc2nc(SC)nc(-c3ccc(Cl)cc3)c2c1N,0,0,0,87,-,-
CC(C)[C@H](NC(=O)c1ccccc1Cl)C(=O)Nc1nc(-c2ccccn2)cs1,0,0,58,0,0,0
COC(=O)[C@]12C[C@H](CC(=O)NCCCCc3ccccc3)C(=O)N(CCc3ccc(OC)c(OC)c3)C1=C[C@H](C1CCCC1)O[C@@H]2C,0,-,-,-,-,-
O=C(N/N=C/c1cccc([N+](=O)[O-])c1)c1ccc(Br)cc1,0,0,0,0,0,0
CCN1CCN(c2ccc(S(=O)(=O)N3CCCCC3)cc2NC(=O)/C=C/c2cc(OC)ccc2OC)CC1,0,0,0,0,0,0
CCN(CC)c1ccc(/C=N/Nc2nc3ccccc3[nH]2)c(O)c1,0,0,0,114,-,0
Cc1ccc(N=Nc2ccc(O)c(/C=N\NC(=O)c3ccc(N)cc3)c2)cc1C,0,0,0,115,-,0
COc1ccc2ccccc2c1/C=N/NC(=O)c1nnn(-c2nonc2N)c1C(C)C,0,0,0,77,0,0
CCOc1ccccc1/C=N/NC(=O)c1ccc(Cn2cc([N+](=O)[O-])cn2)o1,0,0,0,87,-,0
Cc1ccc(C(=O)Nc2cccc(-c3ccc(N4CCOCC4)nn3)c2)cc1[N+](=O)[O-],0,0,0,73,0,0
SMILES,sPLA2-III inh,SR-BI DiI-HDL act,ARNT TACC3 PPI,SR-BI HDL uptake,Xi reactivation,NSD2 inh
CCCCCOC(=O)C1=C(C)NC(=O)NC1c1ccc(OC)cc1 (centres undefined),0,0,0,0,0,0
S=c1[nH]nc(-c2ccccn2)n1/N=C/c1ccc(Cl)c(Cl)c1,0,-,-,-,0,0
CCC(C)c1ccccc1N1CC(C(=O)N2CCN(c3ccccc3)CC2)CC1=O (centres undefined),0,0,0,0,0,0
Cc1ccc(SCc2c(C(=O)N/N=C/c3ccc4c(c3)OCO4)nnn2-c2nonc2N)cc1,0,0,0,0,0,0
O=C(NCC(c1ccco1)N1CCN(c2ccccc2)CC1)C(=O)NC1CCCCC1 (centres undefined),0,0,0,0,0,0
CN(Cc1ccccc1)C(=O)c1cccc(N2C(=O)NC3CC2(C)Oc2ccccc23)c1 (centres undefined),0,0,0,0,-,0
Oc1ccccc1C=NNc1nc2ccccc2s1,0,0,0,101,0,0
CCONC(=O)Nc1ccccc1,0,0,0,0,0,0
CCCCc1cc(=O)oc2c3c(cc(OCC(=O)N4CCC[C@H]4C(=O)O)c12)OC(C)(C)CC3,0,0,-,0,-,-
CCS(=O)(=O)C(C)(CCl)C(=O)Nc1ccc(C(=O)OC)cc1 (centres undefined),0,0,+,0,0,0
COc1cc(OC)cc(C(=O)OCC(=O)Nc2nnc(-c3ccccc3)o2)c1,0,0,0,0,0,0
CN(C)c1cccc(-c2cnc(N3CCC(C(N)=O)CC3)s2)c1,0,-,-,-,-,-
Cc1nn(-c2ccccc2)c(C)c1/C=N/NC(=O)c1cc(O)cc(O)c1,0,0,0,0,0,0
CC1CCN(C(=O)CSc2nnc(CNC(=O)c3ccc(F)cc3)o2)CC1,0,0,0,0,0,0
COc1ccc(NC(=O)N(C)C[C@H]2Oc3ncc(C#CCC(C)C)cc3C(=O)N([C@@H](C)CO)C[C@H]2C)cc1,-,-,0,-,0,-
O=S(=O)(c1cccc(-n2cnnn2)c1)N1CCOCC1,0,0,0,0,-,0
COc1ccc(-c2cc(-c3ccccc3O)[nH]n2)cc1OC,0,0,0,0,-,0
CC(=O)c1c(C)[nH]c(C(=O)N2CCc3ccccc3C2)c1C,0,0,0,0,-,0
CC(=O)NC(c1cc(F)c2cccnc2c1O)C1CC1 (centres undefined),0,0,40,0,0,-
Nc1nonc1C(=O)N/N=C/c1cc(Br)ccc1O,0,0,-,138,0,0
CCC(=O)Nc1nc(C)c(-c2csc(Nc3cccc(O)c3)n2)s1,0,0,0,0,0,0
COc1ccccc1CC(=O)Nc1cc2oc3ccccc3c2cc1OC,0,0,0,87,-,0
CC(=O)c1c(C)[nH]c(C(=O)N2c3ccccc3CC2C)c1C (centres undefined),0,0,0,72,0,-
O=C(N/N=C/c1cccc2ccccc12)c1ccncc1,0,0,0,0,0,0
COc1cc(OC)cc(-c2c(C#Cc3ccsc3)c3cc(-c4ccc5cc[nH]c5c4)ccc3n2C)c1,0,0,0,72.4,0,-

# Compound activity from PubChem.
